In ChEMBL document CHEMBL5653631, “A Potent and Selective ULK1 Inhibitor Suppresses Autophagy and Sensitizes Cancer Cells to Nutrient Stress” (iScience, 2018):
Blank lines part the entries; values can stand above or below the molecule they belong to.

Tests used:
[1] = molecular target: Phosphorylase b kinase gamma catalytic chain, skeletal muscle/heart isoform (Homo sapiens) (UniProt Q16816); assay: Inhibition of human recombinant PHKg1 at 500 nM in presence of ATP by radiometric assay relative to control
[2] = molecular target: T1, Homeodomain-interacting protein kinase 4 (Homo sapiens) (UniProt Q8NE63); assay: Inhibition of human recombinant HIPK4 at 500 nM related to control ULK1
T1 sequence (whole entry): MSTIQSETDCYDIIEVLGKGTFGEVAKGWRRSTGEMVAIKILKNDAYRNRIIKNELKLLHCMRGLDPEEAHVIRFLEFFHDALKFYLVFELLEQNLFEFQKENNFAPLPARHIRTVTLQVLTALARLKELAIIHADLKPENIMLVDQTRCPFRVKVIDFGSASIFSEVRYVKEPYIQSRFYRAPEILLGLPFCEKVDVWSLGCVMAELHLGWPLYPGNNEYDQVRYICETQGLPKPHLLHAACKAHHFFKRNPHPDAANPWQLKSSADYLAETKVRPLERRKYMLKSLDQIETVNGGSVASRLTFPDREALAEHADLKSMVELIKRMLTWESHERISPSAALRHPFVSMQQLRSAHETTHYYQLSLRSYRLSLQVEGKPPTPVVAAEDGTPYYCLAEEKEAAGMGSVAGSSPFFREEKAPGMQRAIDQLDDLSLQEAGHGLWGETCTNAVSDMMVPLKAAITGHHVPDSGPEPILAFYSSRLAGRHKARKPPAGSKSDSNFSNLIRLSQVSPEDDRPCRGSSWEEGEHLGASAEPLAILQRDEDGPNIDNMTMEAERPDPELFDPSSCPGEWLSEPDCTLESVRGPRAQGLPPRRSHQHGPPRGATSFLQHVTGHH

[3] = molecular target: Protein kinase C alpha type (Homo sapiens) (UniProt P17252); assay: Inhibition of human recombinant PKCa at 500 nM in presence of ATP by radiometric assay relative to control
[4] = molecular target: [Pyruvate dehydrogenase (acetyl-transferring)] kinase isozyme 4, mitochondrial (Homo sapiens) (UniProt Q16654); assay: Inhibition of human recombinant PDHK4 at 15 nM in presence of ATP by radiometric assay relative to control
Chain of [Pyruvate dehydrogenase (acetyl-transferring)] kinase isozyme 4, mitochondrial (Homo sapiens) (Q16654 whole entry, looked up): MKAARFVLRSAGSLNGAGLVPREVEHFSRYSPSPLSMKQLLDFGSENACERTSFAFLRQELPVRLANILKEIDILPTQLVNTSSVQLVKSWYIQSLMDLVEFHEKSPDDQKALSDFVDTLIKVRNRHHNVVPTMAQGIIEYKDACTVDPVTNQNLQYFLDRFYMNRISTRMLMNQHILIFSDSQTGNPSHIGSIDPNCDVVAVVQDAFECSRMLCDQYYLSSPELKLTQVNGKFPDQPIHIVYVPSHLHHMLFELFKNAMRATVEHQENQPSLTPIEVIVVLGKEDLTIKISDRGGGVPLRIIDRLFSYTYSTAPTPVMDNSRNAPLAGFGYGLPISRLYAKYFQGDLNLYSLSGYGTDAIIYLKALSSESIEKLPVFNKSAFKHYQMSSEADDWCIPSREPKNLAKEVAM

[5] = molecular target: RAC-alpha serine/threonine-protein kinase (Homo sapiens) (UniProt P31749); assay: Inhibition of human recombinant AKT1 at 15 nM in presence of ATP by radiometric assay relative to control
Chain of RAC-alpha serine/threonine-protein kinase (Homo sapiens) (P31749 whole entry): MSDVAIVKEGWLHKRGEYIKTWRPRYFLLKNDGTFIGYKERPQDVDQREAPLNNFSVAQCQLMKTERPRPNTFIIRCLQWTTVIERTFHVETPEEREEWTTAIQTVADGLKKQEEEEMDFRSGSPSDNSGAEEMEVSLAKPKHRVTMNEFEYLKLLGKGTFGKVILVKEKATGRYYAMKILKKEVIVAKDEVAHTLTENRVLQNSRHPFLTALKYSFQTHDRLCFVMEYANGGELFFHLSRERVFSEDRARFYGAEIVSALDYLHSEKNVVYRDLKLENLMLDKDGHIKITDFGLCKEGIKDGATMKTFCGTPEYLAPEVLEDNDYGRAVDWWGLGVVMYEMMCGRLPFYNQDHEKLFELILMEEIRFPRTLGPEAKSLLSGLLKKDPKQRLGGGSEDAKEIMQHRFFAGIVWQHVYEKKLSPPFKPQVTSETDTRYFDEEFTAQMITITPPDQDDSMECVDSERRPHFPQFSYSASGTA
Method in brief: (§1)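 Panel of 327 recombinant human kinases in radiometric activity assays, each screened in duplicate at a single inhibitor concentration; percent activity remaining relative to vehicle control, percent inhibition taken as 100 minus activity remaining.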

[6] = molecular target: Cyclin-dependent kinase 7 (Homo sapiens) (UniProt P50613); assay: Inhibition of human recombinant CDK7 at 15 nM related to control ULK1
Chain of Cyclin-dependent kinase 7 (Homo sapiens) (P50613 whole entry): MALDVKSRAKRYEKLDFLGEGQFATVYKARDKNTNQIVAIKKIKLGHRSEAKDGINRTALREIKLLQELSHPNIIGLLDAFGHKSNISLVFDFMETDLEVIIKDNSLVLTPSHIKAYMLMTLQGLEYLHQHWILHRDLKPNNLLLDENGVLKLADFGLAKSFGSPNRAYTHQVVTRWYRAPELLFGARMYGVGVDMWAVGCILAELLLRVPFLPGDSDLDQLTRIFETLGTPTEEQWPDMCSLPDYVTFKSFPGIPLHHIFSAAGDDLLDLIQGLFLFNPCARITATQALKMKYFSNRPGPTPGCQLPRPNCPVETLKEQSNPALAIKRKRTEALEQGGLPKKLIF

[7] = molecular target: Receptor tyrosine-protein kinase erbB-4 (Homo sapiens) (UniProt Q15303); assay: Inhibition of human recombinant ErbB4 at 15 nM in presence of ATP by radiometric assay relative to control
[8] = molecular target: T2, G protein-coupled receptor kinase 3 (Homo sapiens) (UniProt P35626); assay: Inhibition of human recombinant BARK2 at 40 nM related to control ULK1
T2 sequence (whole entry): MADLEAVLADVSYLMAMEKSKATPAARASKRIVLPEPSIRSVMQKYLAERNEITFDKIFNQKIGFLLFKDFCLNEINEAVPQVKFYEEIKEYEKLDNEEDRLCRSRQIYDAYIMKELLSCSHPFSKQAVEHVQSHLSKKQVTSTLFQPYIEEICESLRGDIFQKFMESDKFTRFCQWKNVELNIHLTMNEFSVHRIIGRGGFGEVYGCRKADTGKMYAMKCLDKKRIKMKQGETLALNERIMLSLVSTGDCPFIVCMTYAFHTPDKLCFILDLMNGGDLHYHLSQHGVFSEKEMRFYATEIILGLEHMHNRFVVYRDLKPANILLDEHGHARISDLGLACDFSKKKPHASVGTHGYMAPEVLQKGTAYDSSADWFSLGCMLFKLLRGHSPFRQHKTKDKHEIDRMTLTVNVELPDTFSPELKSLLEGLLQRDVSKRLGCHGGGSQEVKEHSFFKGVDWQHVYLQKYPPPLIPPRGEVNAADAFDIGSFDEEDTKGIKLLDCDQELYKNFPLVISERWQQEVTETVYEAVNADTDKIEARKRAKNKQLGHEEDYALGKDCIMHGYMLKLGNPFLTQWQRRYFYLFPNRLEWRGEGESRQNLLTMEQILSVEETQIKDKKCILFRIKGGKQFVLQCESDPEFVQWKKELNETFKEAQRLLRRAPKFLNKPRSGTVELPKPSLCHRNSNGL
Method in brief: (§2)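 Radiometric activity assays in a panel of 327 human recombinant kinases, each run in duplicate at one inhibitor concentration. Activity remaining is expressed as percent of vehicle control, and percent inhibition is calculated as 100% minus percent activity remaining.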

[9] = molecular target: Insulin receptor (Homo sapiens) (UniProt P06213); assay: Inhibition of human recombinant INSR at 40 nM in presence of ATP by radiometric assay relative to control
Chain of Insulin receptor (Homo sapiens) (P06213 28-758 limits assumed): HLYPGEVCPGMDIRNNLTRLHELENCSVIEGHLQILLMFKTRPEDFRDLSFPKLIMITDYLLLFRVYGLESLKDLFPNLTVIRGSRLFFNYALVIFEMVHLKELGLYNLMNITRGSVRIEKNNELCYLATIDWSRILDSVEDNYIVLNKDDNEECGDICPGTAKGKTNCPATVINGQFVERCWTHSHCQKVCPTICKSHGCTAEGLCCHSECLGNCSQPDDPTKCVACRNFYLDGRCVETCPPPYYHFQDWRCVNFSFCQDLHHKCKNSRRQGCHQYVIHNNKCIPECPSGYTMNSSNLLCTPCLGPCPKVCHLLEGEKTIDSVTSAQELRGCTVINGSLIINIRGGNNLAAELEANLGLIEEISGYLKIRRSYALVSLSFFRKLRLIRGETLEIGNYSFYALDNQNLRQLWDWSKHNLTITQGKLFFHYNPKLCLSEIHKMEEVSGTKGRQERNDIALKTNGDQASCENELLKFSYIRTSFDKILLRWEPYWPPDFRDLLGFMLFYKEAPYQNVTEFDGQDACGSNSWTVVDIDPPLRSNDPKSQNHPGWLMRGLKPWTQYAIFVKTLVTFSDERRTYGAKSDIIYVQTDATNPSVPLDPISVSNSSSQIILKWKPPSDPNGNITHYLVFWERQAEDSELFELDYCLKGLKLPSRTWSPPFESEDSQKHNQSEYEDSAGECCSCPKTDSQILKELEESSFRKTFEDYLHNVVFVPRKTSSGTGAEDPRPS
Chain of Insulin receptor (Homo sapiens) (P06213 763-1382 limits assumed): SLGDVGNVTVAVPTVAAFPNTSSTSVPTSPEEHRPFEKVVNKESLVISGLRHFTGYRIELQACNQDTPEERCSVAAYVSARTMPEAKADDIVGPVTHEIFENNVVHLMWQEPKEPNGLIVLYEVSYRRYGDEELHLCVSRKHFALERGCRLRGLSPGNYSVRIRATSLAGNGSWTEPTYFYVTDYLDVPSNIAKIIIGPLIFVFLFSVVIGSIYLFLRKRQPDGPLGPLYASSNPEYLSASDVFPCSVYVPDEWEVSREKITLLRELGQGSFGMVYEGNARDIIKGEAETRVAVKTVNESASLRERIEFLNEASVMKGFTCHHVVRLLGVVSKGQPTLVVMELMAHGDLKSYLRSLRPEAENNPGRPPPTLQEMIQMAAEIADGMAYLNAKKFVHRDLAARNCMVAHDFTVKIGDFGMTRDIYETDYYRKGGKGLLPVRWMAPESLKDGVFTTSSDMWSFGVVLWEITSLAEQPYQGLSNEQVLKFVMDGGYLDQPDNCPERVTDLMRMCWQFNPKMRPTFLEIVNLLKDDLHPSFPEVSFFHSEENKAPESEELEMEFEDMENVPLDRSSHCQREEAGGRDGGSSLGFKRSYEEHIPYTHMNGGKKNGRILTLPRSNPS

[10] = molecular target: T3, Aurora kinase A (Homo sapiens) (UniProt O14965); assay: Inhibition of human recombinant AurA at 40 nM related to control ULK1; method in brief: as §2
T3 sequence (whole entry): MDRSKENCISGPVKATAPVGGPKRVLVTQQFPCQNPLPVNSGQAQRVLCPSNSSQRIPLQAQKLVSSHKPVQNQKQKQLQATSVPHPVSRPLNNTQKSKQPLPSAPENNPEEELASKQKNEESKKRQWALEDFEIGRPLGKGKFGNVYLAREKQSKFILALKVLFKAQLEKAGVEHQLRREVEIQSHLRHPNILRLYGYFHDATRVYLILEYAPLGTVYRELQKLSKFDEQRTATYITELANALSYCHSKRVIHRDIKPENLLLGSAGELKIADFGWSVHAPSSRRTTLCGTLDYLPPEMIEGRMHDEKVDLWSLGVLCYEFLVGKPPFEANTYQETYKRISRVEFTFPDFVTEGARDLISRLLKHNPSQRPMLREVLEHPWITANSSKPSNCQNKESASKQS

[11] = molecular target: Serine/threonine-protein kinase ATR (Homo sapiens) (UniProt Q13535); assay: Inhibition of human recombinant ATR at 40 nM in presence of ATP by radiometric assay relative to control
Method in brief: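 Panel of 327 recombinant human kinases, each assayed in vitro by radiometric activity assay in duplicate at a single inhibitor concentration per compound, chosen with reference to its ULK1 inhibition. Activity remaining was expressed as percent of vehicle control, and percent inhibition was calculated as 100 minus percent activity remaining.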

[12] = molecular target: Activated CDC42 kinase 1 (Homo sapiens) (UniProt Q07912); assay: Inhibition of human recombinant ACK at 40 nM in presence of ATP by radiometric assay relative to control; method in brief: as §1
Chain of Activated CDC42 kinase 1 (Homo sapiens) (Q07912 whole entry, looked up): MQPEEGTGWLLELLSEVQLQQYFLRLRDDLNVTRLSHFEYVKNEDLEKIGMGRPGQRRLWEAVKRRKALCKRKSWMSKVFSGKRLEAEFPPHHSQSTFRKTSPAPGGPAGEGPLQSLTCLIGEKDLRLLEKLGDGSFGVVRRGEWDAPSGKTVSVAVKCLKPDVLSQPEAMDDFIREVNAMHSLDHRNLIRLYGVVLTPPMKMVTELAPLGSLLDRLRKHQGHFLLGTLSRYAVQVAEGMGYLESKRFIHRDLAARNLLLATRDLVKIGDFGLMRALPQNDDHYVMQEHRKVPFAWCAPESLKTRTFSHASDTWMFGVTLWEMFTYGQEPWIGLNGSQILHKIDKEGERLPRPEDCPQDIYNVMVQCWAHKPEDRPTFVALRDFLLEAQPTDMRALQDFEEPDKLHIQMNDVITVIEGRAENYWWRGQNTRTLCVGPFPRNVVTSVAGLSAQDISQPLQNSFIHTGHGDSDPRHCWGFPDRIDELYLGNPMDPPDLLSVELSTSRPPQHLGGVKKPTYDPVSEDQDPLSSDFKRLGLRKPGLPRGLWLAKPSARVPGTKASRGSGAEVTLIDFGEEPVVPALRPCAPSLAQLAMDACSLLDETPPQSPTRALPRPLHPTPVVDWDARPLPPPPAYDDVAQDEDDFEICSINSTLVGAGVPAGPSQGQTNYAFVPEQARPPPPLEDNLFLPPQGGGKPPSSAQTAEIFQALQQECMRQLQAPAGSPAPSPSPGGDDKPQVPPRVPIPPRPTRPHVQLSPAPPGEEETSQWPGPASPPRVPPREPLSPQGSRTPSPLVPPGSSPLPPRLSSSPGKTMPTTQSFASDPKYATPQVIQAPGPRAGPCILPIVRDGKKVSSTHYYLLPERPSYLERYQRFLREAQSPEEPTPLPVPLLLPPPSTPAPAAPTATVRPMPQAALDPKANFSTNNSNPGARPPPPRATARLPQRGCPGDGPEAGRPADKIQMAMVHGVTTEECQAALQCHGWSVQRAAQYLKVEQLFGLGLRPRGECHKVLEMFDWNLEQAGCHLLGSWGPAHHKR

[13] = molecular target: Ribosomal protein S6 kinase alpha-6 (Homo sapiens) (UniProt Q9UK32); assay: Inhibition of human recombinant RSK4 at 40 nM related to control ULK1
Chain of Ribosomal protein S6 kinase alpha-6 (Homo sapiens) (Q9UK32 whole entry): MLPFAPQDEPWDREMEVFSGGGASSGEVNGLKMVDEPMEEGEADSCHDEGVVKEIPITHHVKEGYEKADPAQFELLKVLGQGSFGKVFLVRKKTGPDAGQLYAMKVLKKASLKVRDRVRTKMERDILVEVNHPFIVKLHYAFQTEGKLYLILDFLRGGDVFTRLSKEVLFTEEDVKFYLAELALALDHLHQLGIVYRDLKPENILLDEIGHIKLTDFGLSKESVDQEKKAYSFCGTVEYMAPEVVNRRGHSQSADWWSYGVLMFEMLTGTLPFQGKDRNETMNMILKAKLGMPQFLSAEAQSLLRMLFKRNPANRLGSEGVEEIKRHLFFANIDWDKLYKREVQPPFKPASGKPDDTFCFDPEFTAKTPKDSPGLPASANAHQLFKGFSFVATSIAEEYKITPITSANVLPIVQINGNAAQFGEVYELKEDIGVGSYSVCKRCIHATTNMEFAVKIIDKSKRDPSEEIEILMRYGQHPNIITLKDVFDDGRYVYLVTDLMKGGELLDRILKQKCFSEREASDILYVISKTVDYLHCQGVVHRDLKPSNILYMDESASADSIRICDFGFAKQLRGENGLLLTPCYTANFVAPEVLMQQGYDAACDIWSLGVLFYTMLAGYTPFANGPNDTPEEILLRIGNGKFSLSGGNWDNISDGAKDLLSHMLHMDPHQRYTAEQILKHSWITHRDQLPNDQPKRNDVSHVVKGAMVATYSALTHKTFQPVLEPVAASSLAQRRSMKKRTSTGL

inhibition [1]: 23%
fold change (FC) [2]: 0.12
inhibition [3]: 0%
Structure (SMILES): CNC(=O)c1ccccc1Oc1nc(Nc2cc(OC)c(OC)c(OC)c2)ncc1Br

inhibition [4]: 2%
inhibition [5]: 0%
fold change (FC) [6]: 0.18
inhibition [7]: 0%
Structure (SMILES): CC(C)[C@H](NC(=O)c1cc(-c2cnn3cc(-c4ccc(OCCN5CCCCC5)cc4)cnc23)cs1)C(F)(F)F

fold change (FC) [8]: 0.1
inhibition [9]: 0%
fold change (FC) [10]: 0.3
inhibition [11]: 0%
inhibition [12]: 17%
fold change (FC) [13]: 0
Structure (SMILES): O=C(N[C@@H](C1CC1)C(F)(F)F)c1cc(-c2cnn3cc(-c4ccc(F)cc4)cnc23)cs1
